CHO parental Ca: counter-screen for OX1R antagonists: effect in parental CHO cells | parental CHO-K1, ATP-induced calcium, Fluo-8 fluorescence | inhibition, % at 5.6 µM | 330,000 tested, 0.63% active | AID 463079;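 active = inhibition above that plate's mean sample inhibition plus 3 SD, cut at about 26% in these data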
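Assay system – parental CHO cells · Reagent – ATP stimulus · Detection – intracellular calcium via Fluo-8 no-wash fluorescent dye · Evaluation – percent inhibition of ATP-evoked calcium rise, normalized to controls · Controls – ATP wells versus no-ATP DMSO wells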
OX1R antag-1: antagonists of human orexin 1 receptor (OX1R); O43613; 330,000 tested, 1.8% active; inhibition, % at 6.6 µM; OX1R-expressing cells, FRET antagonist read-out; in the data active = inhibition mostly above about 38%, no sharp cut-off; inactive = mostly below about 40%
Target sequence (O43613 whole entry, looked up): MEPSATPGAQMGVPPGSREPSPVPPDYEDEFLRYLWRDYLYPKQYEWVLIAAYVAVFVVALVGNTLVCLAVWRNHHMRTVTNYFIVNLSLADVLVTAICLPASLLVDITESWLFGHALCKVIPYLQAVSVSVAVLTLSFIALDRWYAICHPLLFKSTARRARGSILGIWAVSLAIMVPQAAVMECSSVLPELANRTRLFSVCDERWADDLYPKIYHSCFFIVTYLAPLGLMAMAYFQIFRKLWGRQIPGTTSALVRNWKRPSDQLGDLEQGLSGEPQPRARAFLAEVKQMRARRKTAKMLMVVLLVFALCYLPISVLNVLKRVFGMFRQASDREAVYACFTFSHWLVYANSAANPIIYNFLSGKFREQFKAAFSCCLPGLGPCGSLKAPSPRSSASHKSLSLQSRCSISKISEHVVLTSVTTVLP
TAAR1 antagonist: human TAAR1 antagonism; Q96RJ0; AID 624466; 360,000 tested, 1.5% active; CHO RD-HGA16 TAAR1, Fluo-8 calcium fluorescence, antagonist; inhibition, % at 3 µM;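 active = inhibition above a per-plate cutoff, the mean inhibition of test compounds on that plate plus 3 SD, cut at about 49% in these data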
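Test system – hTAAR1-expressing CHO RD-HGA16 cells, Gα16-coupled · Also added – β-PEA at EC80 concentration, post-compound challenge · Compound – 3 µM, single point · Incubation – dye loading 75 min at 37 °C, then 30 min room temperature · Measured by – Fluo-8 intracellular calcium dye fluorescence, real-time kinetic reads · Benchmarks – vehicle and agonist controls · Replicates – singlicate, one well per test compound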
GPR7 antagonist: human neuropeptides B/W receptor 1 antagonism | 290,000 tested, 1.1% active | AID 1861 | P48145 | inhibition, % at 4.4 µM | GPR7-expressing cells, fluorescence antagonist assay; in the data active = inhibition above about 16%, passing the limit was not always enough;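 note: cells stimulated with the agonist NPW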
OX1R antag-2: blocks the human orexin 1 receptor | CHO/OX1R cells, Fluo-8 calcium fluorescence, orexin A | inhibition, % at 5 µM | 330,000 tested, 0.43% active | AID 434989;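 active = inhibition above its plate's threshold, mean inhibition of all tested compounds on the plate plus 3 SD, cut at about 37% in these data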
TAAR1 ag: agonists of human TAAR1. CHO RD-HGA16 TAAR1, Fluo-8 calcium fluorescence; vehicle wells 0%, saturating PEA agonist 100%. Q96RJ0. 360,000 tested, 0.99% active. activation, % at 3 µM;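 active = activation above the mean activation of all test compounds in the run plus 3 SD, cut at about 38% in these data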
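Test system: RD-HGA16 (CHO) cells co-expressing Gα16 and hTAAR1 | Doses: Single dose, 3 µM | Schedule: 17-24 h seeding, 75 min 37 °C dye, 30 min RT | Evaluation: % activation from peak over basal fluorescence ratio, DMSO-to-PEA scaled | Technique: Kinetic Fluo-8 calcium fluorescence | Benchmarks: Low control DMSO, high control PEA (EC100)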
Numbers stand for hits; n = inactive; x = no result shown. The list is not random: actives were taken first. Their share in the collection is about 4.6%.

SMILES	CHO parental Ca	OX1R antag-1	TAAR1 antagonist	GPR7 antagonist	OX1R antag-2	TAAR1 ag
CCc1ccccc1NC(=O)c1ccc(-c2csc(C)n2)cc1	n	n	n	n	n	n
NC(=O)c1cc2ccccc2o/c1=N\NC(=O)c1ccncc1	n	68.6	n	n	n	n
OCCCNc1cc(-c2ccnc(Nc3cccc(Cl)c3)n2)ccn1	n	n	80	x	n	n
COc1ccc2c(c1)-c1c(ssc1=S)C(C)(C)N2S(=O)(=O)c1ccc(C)cc1	n	n	n	n	n	n
CC(C)NC(=O)CN1CCC(c2nc3ccccc3[nH]2)CC1	n	n	n	n	n	n
O=C(NC1(C(F)(F)F)NC(=O)N(Cc2cccnc2)C1=O)c1cccs1 (configuration not stated)	n	n	n	n	n	n
CCN(Cc1ccccc1)C(=O)c1cc2c(=O)oc3ccc(C)cc3c2s1	n	n	83	n	n	n
O=C(CCSc1nc(-c2ccco2)cc(C(F)(F)F)n1)NCCc1ccccc1	n	n	n	n	n	n
CCN(CC)C(=O)COc1ccc(-c2nnc(Nc3ccc(OC)c(C(=O)NC)c3)c3ccccc23)cc1	n	n	n	19	n	n
CCOc1ccc(S(=O)(=O)N(CC)CC(=O)NCc2cccnc2)cc1	n	n	n	n	n	n
CN1C(=O)[C@H]2[C@@H](c3ccc(C(F)(F)F)cc3)N[C@]3(CCCN(Cc4ccc(Cl)cc4)C3=O)[C@H]2C1=O	x	x	n	x	x	n
Cc1cccc(C)c1OCC(=O)NNC(=S)NC(=O)C1CC1	n	n	n	n	n	48
Cc1csc2c(N3CCN(C(=O)c4ccc(C(C)(C)C)cc4)CC3)ncnc12	37	n	n	n	n	n
COC(=O)[C@@]1(Sc2ccc(OC)cc2)CC(=O)N[C@@H]1c1ccccc1	x	x	n	x	x	n
COc1ccc(NC(=O)Cc2ccc(-c3ccccc3)cc2)cn1	69	n	n	n	n	n
Cc1cc(C)c2c(N)c(C(=O)Nc3ncc(C)s3)sc2n1	n	50.6	n	n	n	n
CCN1CCN(S(=O)(=O)c2cccc3nsnc23)CC1	n	n	n	n	n	n
CN(C)C(=O)c1noc2cc([N+](=O)[O-])ccc12	n	52.4	n	n	n	n
O=C(CSc1ccc(-c2cccs2)nn1)Nc1ccccc1	n	n	n	n	n	n
CCOc1ccc(NC(=O)CN(C)C(=O)c2cc(C)nc3ccccc23)cc1OCC	n	n	n	x	n	n
CCCCN(C(=O)Cn1nnc2ccccc21)C(C(=O)NCCOC)c1ccccc1 (configuration not stated)	n	n	n	19.4	n	n
COc1ccc(C(=O)NCC(=O)OCC(=O)c2c(C)[nH]c3ccccc23)cc1OC	n	n	n	x	n	n
O=C1C2CC=C(Cl)CC2C(=O)N1CCCCCCN1C(=O)C2CC=C(Cl)CC2C1=O (configuration not stated)	n	n	n	n	n	41
COc1ccc(Br)cc1C(=O)Nc1cccc(NC(=O)c2ccco2)c1	n	44	n	n	n	n
CN1CCN(S(=O)(=O)c2ccc(C(=O)NC3CCCCC3)cc2)CC1	x	x	n	x	x	n
SMILES	CHO parental Ca	OX1R antag-1	TAAR1 antagonist	GPR7 antagonist	OX1R antag-2	TAAR1 ag
CN(C)S(=O)(=O)c1cccc(NC(=O)c2cc(-c3cccs3)nc3ccccc23)c1	n	n	64.5	n	n	n
O=C(O)c1ccccc1C(=O)Nc1ccc(Oc2cccc(C(F)(F)F)c2)nc1	n	n	n	n	n	n
COc1ccc(NC(=O)CN(C)C(=O)c2cc(-c3ccncc3)nc3ccccc23)cc1	n	n	51.5	n	n	n
CC(C)(C)[C@H]1CCC(=O)N([C@H](CC#N)Cc2ccccc2)CC1	n	n	n	n	n	n
CC(O)[C@H]1CC[C@H]2[C@@H]3CC[C@H]4C[C@H](O)CC[C@]4(C)[C@H]3[C@H](O)C[C@]12C (some centres not stated)	n	n	n	x	n	n
CCCn1c(/C=C/c2ccccc2)nc2ccccc21	n	n	n	n	n	n
O=C(CCc1nc(-c2cccs2)no1)Nc1cnc2ccccc2c1	n	n	n	n	n	42.0
